These results are taken from PubChem BioAssay AID720543 (The Scripps Research Institute Molecular Screening Center, 2013).

Molecules are shown by their SMILES. Hit rate of the full screen: of about 370,000 compounds, about 2,000 (0.54%) were called active.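 Rule for the calls: active = inhibition exceeding the mean over every tested compound plus 3 SD (cut at about 30% in these data); inactive = the rest.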 Many of the other results were omitted from the sample, so actives are more common in it than they were.

In the experiment the target is (Lyso)-N-acylphosphatidylethanolamine lipase (Mus musculus) (UniProt Q8VD66). In words: ABHD4 inhibitors, primary screen, biochemical, fluorescence polarization, mouse (AID 720543). Particulars: purified mABHD4, FP-Rh probe fluorescence polarization; at 8.92 µM; active compounds read high. In short, it runs like this: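 Assay system: mouse ABHD4 enzyme, wild type / Also added: fluorescent activity-based probe FP-Rh / Doses: single nominal dose of 8.92 µM, 0.89% DMSO final / Timing: 45 min compound pre-incubation plus 60 min probe step, 25 °C / Signal: FP readout, ex 525 nm / em 598 nm / Control set: S159A mutant/DMSO as 100%, compound-well median as 0%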
Chain of (Lyso)-N-acylphosphatidylethanolamine lipase (Mus musculus) (Q8VD66 whole entry, looked up): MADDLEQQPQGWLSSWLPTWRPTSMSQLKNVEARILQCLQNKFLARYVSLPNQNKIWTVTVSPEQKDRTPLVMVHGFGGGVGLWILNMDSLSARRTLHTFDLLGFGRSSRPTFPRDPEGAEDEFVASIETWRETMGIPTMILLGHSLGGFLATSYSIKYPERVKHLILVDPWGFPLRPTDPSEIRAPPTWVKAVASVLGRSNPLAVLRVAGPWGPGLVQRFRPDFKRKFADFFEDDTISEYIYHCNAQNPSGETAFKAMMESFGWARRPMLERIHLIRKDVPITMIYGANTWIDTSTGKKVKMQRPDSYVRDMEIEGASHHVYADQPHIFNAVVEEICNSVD
A general note: Polarisation of emitted light reports the rotation of a fluorescent probe.
Take `Clc1ccc([C@@H]2CC3CCC2N3)cn1` (stereo not given in full): the inhibition is 7.57% (inactive).
The figure for `COc1cc(-n2c(=S)[nH]c3ccc(C)cc3c2=O)c(Cl)cc1Cl` is 36.9% (active).
Then `CCOc1ccc(-c2cc(C)[n+](CCN(CC)CC)c(-c3ccc(OCC)cc3)c2)cc1`, with 5.92% (inactive).
Then `O=c1c2ccccc2[nH]c(=S)n1-c1cccc(Cl)c1`, with 6.67% (inactive); and `c1ccc(C2NCc3ccccc3-n3cccc32)cc1` (stereo not given), with 6.15% (inactive).
For the compound `COc1ccc(NC(=O)N2CCC3(CC2)OCCO3)c(OC)c1`, the inhibition was 2.18% (inactive).
For `CCOc1cccc(=NC2CCCCC2)c2c(C)[nH]c(C)c12`, the inhibition is 34.4% (active).
The figure for `C/C=C/CC1(CC)C(=O)NC(=S)NC1=O` is 5.1% (inactive); for `CO[C@H]([C@H](C)/C=C/N(C)C=O)[C@@H](C)C(=O)CC[C@H](C)[C@H](O)[C@H](C)[C@H]1OC(=O)/C=C/C(C)=C/[C@H](O)[C@H](OC)C[C@@H]2C=CC[C@@H](C[C@H](OC)[C@@]3(CO3)[C@@H](OC)C[C@@H](OC)[C@@H]1C)O2` it is -6.78% (inactive); for `CC12CN3CC(C)(CN(C1)C3c1cccs1)C2` (stereo not given) it is 2.23% (inactive).

As usually defined, the inhibition is the change of the read-out against control, counted positive when it falls.
